Measurements published in ChEMBL document CHEMBL5104109, “The identification of highly efficacious functionalised tetrahydrocyclopenta[c]pyrroles as inhibitors of HBV viral replication through modulation of HBV capsid assembly” (RSC Med Chem, 2022).
≈ marks a conversion by molar mass, not a printed value.

How the values were obtained:
Hepatitis B virus [1] = assay: Antiviral activity against HBV infected in HepDE19 cells assessed as inhibition of HBV DNA; assay type: functional, organism-based
Outline: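 HepDE19 cells (HepG2-derived, HBV genotype D ayw, Tet-off CMV) seeded at 50,000 cells/well with tetracycline 1 μg/mL overnight. Next day switched to tet-free medium for 4 h, then given compound from 10 μM in a ½-log 8-point series, in duplicate, 0.5% DMSO final. After 7 days at 37 °C, intracellular rcDNA was read by bDNA. EC50 from a 4-parameter fit vs DMSO wells; mean of ≥2 experiments.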

[2] = Metabolic stability in CD-1 mouse liver microsomes assessed as half life at 0.3 uM and measured upto 1 hrs; assay type: ADME, Microsome
Outline: (§1)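 Compound at 0.3 μM final was incubated with human or mouse liver microsomes at 0.5 mg/mL in 100 mM potassium phosphate pH 7.4 with 1 mM NADPH at 37 °C. T1/2 = ln(2)/k. CLint = (0.693/t1/2)/0.5 mg/mL microsomal protein.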

[3] = Cmax in CD-1 mouse at 10 mg/kg, po; assay type: ADME, organism-based; design: dose 10 mg/kg, route po; conditions: in vivo
Outline: (§2)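 Female CD-1 mice were dosed 2.0 mg/kg IV or 10 mg/kg PO in 40% PEG400/5% EtOH/55% water. Serial blood was taken at 5 min (IV), 15 min (PO), 30 min, and 2, 4, 8, 12 and 24 h into K2EDTA, and plasma was prepared. Plasma levels were measured by LC-MS/MS against spiked plasma standards of 0.5–8000 ng/mL. Parameters came from non-compartmental analysis.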

[4] = Metabolic stability in human liver microsomes assessed as half life at 0.3 uM and measured upto 1 hrs; assay type: ADME, Microsome; outline: as §1
Hepatitis B virus [5] = assay: Antiviral activity against HBV infected in NOD.CB17-Prkdc-scid/J hydrodynamic injection mouse model expressing HBV genotype D assessed as log reduction in HBV DNA at 3 mg/kg,po BID for 7 days by qPCR method relative to control; assay type: functional; conditions: time 7 day
Outline: (§3)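 Six-week-old female NOD.CB17-Prkdcscid/J mice received an HBV plasmid by hydrodynamic tail-vein injection (1.6 mL within 5 s). Seven days after injection (day 0), oral gavage dosing began at 3, 10 or 30 mg/kg once or twice daily; controls received vehicle by gavage. Serum was taken on day 0 (predose) and day 7, and HBV DNA was measured in total extracted nucleic acid by qPCR.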

in vitro [6] = conditions: human, liver microsomes
[7] = Metabolic stability in human liver microsomes assessed as parent compound remaining at 0.3 uM and measured after 1 hrs; assay type: ADME, Microsome; conditions: read-out: Stability
[8] = Cytotoxicity against human HepDE19 cells assessed as reduction in cell viability upto 25 uM; assay type: toxicity, cell-based; conditions: hepde19, 25 µM
Outline: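 Run on HepDE19 replicate plates seeded at 5,000 cells/well after tetracycline removal. Cells were exposed to compound for 4 days at 37 °C, 5% CO2. Viability was read as intracellular ATP by CellTiter-Glo luminescence, expressed as % of DMSO controls. CC50 came from a 4-parameter curve fit, as the mean of ≥2 experiments.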

[9] = Aqueous solubility of compound at pH 7.4; assay type: physicochemical; conditions: buffer
Outline: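 A 10 mM DMSO stock was diluted into PBS pH 7.4 to 200 μM compound, 2% DMSO final, and shaken 18–24 h at 22 °C. Samples were filtered by centrifugation and the filtrate quantified by UPLC-UV/MS against a standard curve of 4–200 μM in DMSO.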

[10] = Half life in CD-1 mouse at 10 mg/kg, po or 2 mg/kg, iv; assay type: ADME, organism-based; conditions: in vivo; outline: as §2
Hepatitis B virus [11] = assay: Antiviral activity against HBV infected in NOD.CB17-Prkdc-scid/J hydrodynamic injection mouse model expressing HBV genotype D assessed as log reduction in HBV DNA at 10 mg/kg,po BID for 7 days by qPCR method relative to control; assay type: functional; conditions: time 7 day; outline: as §3
in vitro [12] = conditions: CD-1, mouse, liver microsomes
Hepatitis B virus [13] = assay: Antiviral activity against HBV infected in NOD.CB17-Prkdc-scid/J hydrodynamic injection mouse model expressing HBV genotype D assessed as log reduction in HBV DNA at 30 mg/kg,po BID for 7 days by qPCR method relative to control; assay type: functional; conditions: time 7 day; outline: as §3
[14] = Metabolic stability in CD-1 mouse liver microsomes assessed as parent compound remaining at 0.3 uM and measured after 1 hrs; assay type: ADME, Microsome; conditions: read-out: Stability
Hepatitis B virus [15] = assay: Antiviral activity against HBV infected in NOD.CB17-Prkdc-scid/J hydrodynamic injection mouse model expressing HBV genotype D assessed as log reduction in HBV DNA at 30 mg/kg,po QD for 7 days by qPCR method relative to control; assay type: functional; conditions: time 7 day; outline: as §3
[16] = AUC (0-infinity) in CD-1 mouse at 10 mg/kg, po; assay type: ADME, organism-based; design: time infinity, dose 10 mg/kg, route po; conditions: in vivo; outline: as §2
Hepatitis B virus [17] = assay: Antiviral activity against HBV infected in NOD.CB17-Prkdc-scid/J hydrodynamic injection mouse model expressing HBV genotype D assessed as log reduction in HBV DNA at 100 mg/kg,po QD for 7 days by qPCR method relative to control; assay type: functional; conditions: time 7 day
Hepatitis B virus [18] = assay: Antiviral activity against HBV infected in NOD.CB17-Prkdc-scid/J hydrodynamic injection mouse model expressing HBV genotype D assessed as log reduction in HBV DNA at 10 mg/kg,po QD for 7 days by qPCR method relative to control; assay type: functional; conditions: time 7 day; outline: as §3
Hepatitis B virus [19] = assay: Antiviral activity against HBV infected in NOD.CB17-Prkdc-scid/J hydrodynamic injection mouse model expressing HBV genotype D assessed as log reduction in HBV DNA at 3 mg/kg,po QD for 7 days by qPCR method relative to control; assay type: functional; conditions: time 7 day; outline: as §3

SMILES	EC50 (Hepatitis B virus [1]) [µM]	Cmax [3] [ng/mL]	microsomal CLint at 1 h, 0.3 µM (in vitro [6]) [µL/min/mg]	solubility [9] [µM]	half-life [10] [h]	microsomal CLint at 1 h, 0.3 µM (in vitro [12]) [µL/min/mg]	AUC [16] [ng·h/mL]	other results
O=C(Nc1cc(F)c(F)c(F)c1)c1ccc(F)c(S(=O)(=O)N2CCC(O)CC2)c1	0.65	–	–	–	–	–	–	–
Cn1cc(COC(=O)N[C@H]2CCc3c2cn(C)c3C(=O)Nc2ccc(F)c(Cl)c2)nn1	0.052	–	24.4	< 4	–	38.4	–	–
Cc1c2c(c(C(=O)Nc3ccc(F)c(Cl)c3)n1C)CC[C@@H]2NC(=O)OCc1ncn(C)n1	0.114	–	12.7	5 (≈ 2.3 µg/mL)	–	52.8	–	–
Cn1cc2c(c1C(=O)Nc1ccc(F)c(Cl)c1)CC[C@@H]2NC(=O)OCc1nc[nH]n1	0.05	3860	4.1	23 (≈ 9.96 µg/mL)	4.8	12.3	40700	log(activity) (Hepatitis B virus [18]): 0.6
Cn1cnc(COC(=O)N[C@H]2CCc3c2c(Cl)n(C)c3C(=O)Nc2ccc(F)c(Cl)c2)n1	0.013	–	8.8	5 (≈ 2.41 µg/mL)	–	33.8	–	–
C[C@H](NS(=O)(=O)c1cc(C(=O)Nc2ccc(F)c(C#N)c2)n(C)c1)C(F)(F)F [BERSACAPAVIR]	0.045	–	–	–	–	–	–	–
O=C(NCc1cnc(C(F)(F)F)s1)c1ccc2c(c1)NC(=O)c1ccccc1S2(=O)=O [VEBICORVIR]	0.25	–	–	–	–	–	–	–

Second part, led by results:

EC50 (Hepatitis B virus [1]) [µM]	Cmax [3] [ng/mL]	microsomal CLint at 1 h, 0.3 µM (in vitro [6]) [µL/min/mg]	solubility [9] [µM]	half-life [10] [h]	microsomal CLint at 1 h, 0.3 µM (in vitro [12]) [µL/min/mg]	AUC [16] [ng·h/mL]	SMILES	other results
0.11	–	–	–	–	–	–	CCOC(=O)C1=C(CN2CCOCC2)NC(c2nccs2)=NC1c1ccc(F)cc1Br (stereo unspecified)	–
0.05	–	–	–	–	–	–	COC(=O)C1=C(CN2CCOC[C@H]2C(=O)O)NC(c2nccs2)=N[C@H]1c1ccc(F)cc1Br	–
0.052	4270	5.4	24 (≈ 10.7 µg/mL)	2.6	12.2	46700	Cn1cnc(COC(=O)N[C@H]2CCc3c2cn(C)c3C(=O)Nc2ccc(F)c(Cl)c2)n1	half-life at 0.3 µM [2]: 1.9 h; half-life at 0.3 µM [4]: 4.27 h; log(activity) (Hepatitis B virus [5]): 0.8; remaining at 1 h, 0.3 µM [7]: 87%; Activity [8]: Non-Toxic; log(activity) (Hepatitis B virus [11]): 1.9; log(activity) (Hepatitis B virus [13]): 2.5; remaining at 1 h, 0.3 µM [14]: 81%; log(activity) (Hepatitis B virus [15]): 1.8
0.014	2510	11.2	< 4	3.5	20.2	30600	Cn1c(Cl)c2c(c1C(=O)Nc1ccc(F)c(Cl)c1)CC[C@@H]2NC(=O)OCc1c[nH]nn1	–
0.011	–	8.6	< 4	–	29.7	–	Cn1c(Cl)c2c(c1C(=O)Nc1ccc(F)c(Cl)c1)CC[C@@H]2NC(=O)OCc1nc[nH]n1	–
0.077	1610	6.2	–	2.5	20.6	9870	Cn1cnc(COC(=O)N[C@H]2CCc3c(C(=O)Nc4ccc(F)c(Cl)c4)ccc(F)c32)n1	half-life at 0.3 µM [2]: 1.23 h; half-life at 0.3 µM [4]: 3.22 h; log(activity) (Hepatitis B virus [17]): 1; remaining at 1 h, 0.3 µM [7]: 83%; log(activity) (Hepatitis B virus [11]): 0.6; log(activity) (Hepatitis B virus [13]): 2.1; remaining at 1 h, 0.3 µM [14]: 56%
0.012	–	8.5	< 4	–	31.4	–	Cn1cnc(COC(=O)N[C@H]2CCc3c2c(Br)n(C)c3C(=O)Nc2ccc(F)c(Cl)c2)n1	–
0.057	4530	7.9	10 (≈ 4.33 µg/mL)	5.8	21.6	60600	Cn1cc2c(c1C(=O)Nc1ccc(F)c(Cl)c1)CC[C@@H]2NC(=O)OCc1c[nH]nn1	log(activity) (Hepatitis B virus [18]): 1.5; log(activity) (Hepatitis B virus [19]): 0.8; log(activity) (Hepatitis B virus [15]): 2
3.5	–	–	–	–	–	–	Cn1cnc(COC(=O)N[C@@H]2CCc3c2cn(C)c3C(=O)Nc2ccc(F)c(Cl)c2)n1	Activity [8]: Non-Toxic
